One assay relates to Pseudomonas aeruginosa. The assay is described as follows: Antibacterial activity against Pseudomonas aeruginosa ATCC 14502 after 18 hrs. The format is functional, organism-based. A digest of the protocol:
(§1)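 Bacterial cells suspended in Mueller-Hinton broth at a final density of […]. Incubated aerobically with compounds in DMSO at 37 °C for 18 h, alongside DMSO-only blank cultures and an ofloxacin positive control. MIC taken as the lowest concentration giving complete inhibition of visible growth.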

The next assay concerns Bacillus subtilis. Nature of the assay: Antibacterial activity against Bacillus subtilis ATCC 6633 after 18 hrs. The assay is classed as functional, organism-based. A digest of the protocol: as §1
A further assay deals with Saccharomyces. The assay is described as follows: Antifungal activity against Saccharomyces sake ATCC 26421 after 48 hrs. The assay is classed as functional, organism-based. A digest of the protocol: (§2)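 Fungi grown in Sabouraud dextrose broth with compounds for 48 h at 37 °C. Blank cultures received a limited amount of DMSO. Amphotericin B, dissolved in DMSO, served as the positive control.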

Another assay concerns Nannizzia gypsea. The assay is described as follows: Antifungal activity against Microsporum gypseum ATCC 14683 after 48 hrs. The format is functional, organism-based. A digest of the protocol:
as §2

The test system of a further assay is Trichophyton rubrum. The assay is described as follows: Antifungal activity against Trichophyton rubrum ATCC 10218 after 48 hrs. The format is functional, organism-based. A digest of the protocol: as §2
The subject of a further assay is Candida albicans. The assay is described as follows: Antifungal activity against Candida albicans ATCC 1600 after 48 hrs. The format is functional, organism-based. A digest of the protocol: as §2
The next assay has as its system Staphylococcus aureus. Nature of the assay: Antibacterial activity against Staphylococcus aureus ATCC 25923 after 18 hrs. The format is functional, organism-based. The procedure, abridged: as §1
Assay [1] has as its system Staphylococcus epidermidis. The assay is described as follows: Antibacterial activity against Staphylococcus epidermidis ATCC 12228 after 18 hrs. The assay is classed as functional, organism-based. A digest of the protocol:
as §1

The next assay concerns Kocuria rhizophila. Nature of the assay: Antibacterial activity against Micrococcus luteus ATCC 9341 after 18 hrs. As to conditions: for Activity: DC2201; for MIC: DC2201, 18 h. The assay is classed as functional. A digest of the protocol:
as §1

For the next assay, the system named is Escherichia coli. Nature of the assay: Antibacterial activity against Escherichia coli ATCC 25922 after 18 hrs. The assay is classed as functional, organism-based. A digest of the protocol:
as §1

A further assay deals with Shigella flexneri. Nature of the assay: Antibacterial activity against Shigella flexneri ATCC 12022 after 18 hrs. The assay is classed as functional, organism-based. A digest of the protocol:
as §1

14 compounds from ChEMBL document CHEMBL1153729, “Structurally diverse limonoids from the fruits of Swietenia mahagoni” (2009) can be followed below.

SMILES strings stand for the structures. ≈ marks a conversion by molar mass, not a printed value. Calls of active or inactive are those of the source. No cut-off for these calls is given here.

On to `C=C1C2=CC(=O)O[C@@H](c3ccoc3)[C@]2(C)CC[C@@H]1[C@@]1(C)[C@@H](O)CC(=O)C(C)(C)[C@@H]1CC(=O)OC`, for which the result in the assay on Pseudomonas aeruginosa, in the assay on Bacillus subtilis, with Saccharomyces, in the assay on Nannizzia gypsea, in the assay with Trichophyton rubrum and in the assay on Candida albicans was inactive. For the same compound, the result (in the assay with Staphylococcus aureus; in assay [1]; in the assay with Kocuria rhizophila; with Escherichia coli; with Shigella flexneri) was inactive.
In the case of `CC(=O)O[C@H]1C[C@@H](O)C(C)(C)[C@@H]2C[C@@H](OC(C)=O)[C@]3(C)[C@H](CC[C@@]4(C)[C@H](c5ccoc5)OC(=O)[C@H]5O[C@@]534)[C@@]12C`, the result with Pseudomonas aeruginosa, in the assay on Bacillus subtilis, in the assay with Saccharomyces, in the assay on Nannizzia gypsea, in the assay with Trichophyton rubrum and in the assay with Candida albicans was inactive. The outcome (in the assay with Staphylococcus aureus; in assay [1]; in the assay on Kocuria rhizophila; with Escherichia coli; in the assay on Shigella flexneri) was inactive.
In the case of `COC(=O)C[C@H]1C(C)(C)[C@H](OC(C)=O)[C@@H]2C=C3[C@H]([C@H](OC(C)=O)C[C@]4(C)[C@H]3CC(=O)O[C@H]4c3ccoc3)[C@@]1(C)C2=O`, the result in the assay with Pseudomonas aeruginosa, in the assay with Bacillus subtilis, in the assay on Saccharomyces, in the assay on Nannizzia gypsea, in the assay with Trichophyton rubrum and in the assay with Candida albicans was inactive. Also, the result (in the assay on Staphylococcus aureus; in [1]; in the assay on Kocuria rhizophila; in the assay with Escherichia coli; with Shigella flexneri) was inactive.
Take `COC(=O)C[C@H]1C(C)(C)[C@H](OC(C)=O)[C@]2(O)CC3=C4[C@@H](O)C(=O)O[C@@H](c5ccoc5)[C@]4(C)CC[C@@H]3[C@@]1(C)C2=O`: the outcome with Pseudomonas aeruginosa, in the assay with Bacillus subtilis, in the assay on Saccharomyces, in the assay with Nannizzia gypsea, with Trichophyton rubrum and with Candida albicans was inactive. Moreover, the result (in the assay on Staphylococcus aureus; in [1]; in the assay on Kocuria rhizophila; in the assay on Escherichia coli; with Shigella flexneri) was inactive.
Regarding `COC(=O)C[C@H]1C(C)(C)C(=O)[C@@H]2CC3=C4CC(=O)O[C@@H](c5ccoc5)[C@]4(C)CC[C@@H]3[C@@]1(C)C2=O`, the outcome in the assay with Pseudomonas aeruginosa, in the assay with Bacillus subtilis, in the assay with Saccharomyces, in the assay with Nannizzia gypsea, with Trichophyton rubrum and in the assay with Candida albicans was inactive. Moreover, the outcome (in the assay with Staphylococcus aureus; in assay [1]; with Kocuria rhizophila; in the assay with Escherichia coli; in the assay with Shigella flexneri) was inactive.
`CC1(C)[C@H](O)C[C@H](O)[C@]2(C)[C@H]3CC[C@@]4(C)[C@H](c5ccoc5)OC(=O)[C@H]5O[C@]54[C@]3(C)[C@H](O)C[C@@H]12`: the outcome in the assay on Pseudomonas aeruginosa, in the assay on Bacillus subtilis, with Saccharomyces, in the assay with Nannizzia gypsea, with Trichophyton rubrum and in the assay on Candida albicans was inactive. For the same compound, the result (in the assay with Staphylococcus aureus; in assay [1]; in the assay with Kocuria rhizophila; with Escherichia coli; in the assay on Shigella flexneri) was inactive.
As for `COC(=O)C[C@H]1C(C)(C)C(=O)[C@@H]2C[C@]3(O)C4=CC(=O)O[C@@H](c5ccoc5)[C@]4(C)CC[C@@H]3[C@@]1(C)C2=O`, the result with Pseudomonas aeruginosa, in the assay on Bacillus subtilis, in the assay on Saccharomyces, in the assay with Nannizzia gypsea, in the assay with Trichophyton rubrum and in the assay with Candida albicans was inactive. For the same compound, the outcome (in the assay with Staphylococcus aureus; in assay [1]; in the assay on Kocuria rhizophila; in the assay with Escherichia coli; in the assay with Shigella flexneri) was inactive.
Regarding `CC(=O)O[C@H]1C[C@@H](OC(C)=O)C(C)(C)[C@@H]2C[C@@H](OC(C)=O)[C@]3(C)[C@H](CC[C@@]4(C)[C@H](c5ccoc5)OC(=O)[C@H]5O[C@@]534)[C@@]12C`, the result with Pseudomonas aeruginosa, in the assay with Bacillus subtilis, in the assay on Saccharomyces, in the assay on Nannizzia gypsea, in the assay on Trichophyton rubrum and with Candida albicans was inactive. The result (in the assay on Staphylococcus aureus; in assay [1]; in the assay on Kocuria rhizophila; in the assay with Escherichia coli; in the assay on Shigella flexneri) was inactive.
For the compound `COC(=O)C[C@H]1C(C)(C)[C@H](OC(=O)C(C)C)[C@]2(O)C=C3C4=CC(=O)O[C@@H](c5ccoc5)[C@]4(C)CC[C@@H]3[C@@]1(C)C2=O`, the result in the assay with Pseudomonas aeruginosa, in the assay with Bacillus subtilis, in the assay with Saccharomyces, with Nannizzia gypsea, in the assay with Trichophyton rubrum and in the assay with Candida albicans was inactive. The result (with Staphylococcus aureus; in [1]; with Kocuria rhizophila; in the assay on Escherichia coli; with Shigella flexneri) was inactive.
What is called MIC is the lowest concentration found to suppress growth. Read a high MIC as a less susceptible organism. Take `CC1COc2c(N3CCN(C)CC3)c(F)cc3c(=O)c(C(=O)O)cn1c23` (centres undefined) [OFLOXACIN]: inhibition of growth with Kocuria rhizophila (MIC) required 1.56 µg/mL (≈ 4.32 µM).
`COC(=O)C[C@H]1C(C)(C)[C@H](OC(=O)C(C)C)[C@]2(O)CC3=C4CC(=O)O[C@@H](c5ccoc5)[C@]4(C)CC[C@@H]3[C@@]1(C)C2=O`: the result with Pseudomonas aeruginosa, in the assay on Bacillus subtilis, with Saccharomyces, in the assay on Nannizzia gypsea, with Trichophyton rubrum and in the assay on Candida albicans was inactive. The outcome (in the assay on Staphylococcus aureus; in assay [1]; in the assay with Escherichia coli; with Shigella flexneri) was inactive. For the same compound, the minimal inhibitory concentration (MIC) in the assay on Kocuria rhizophila came to 50 µg/mL (≈ 89.8 µM).
Consider `COC(=O)C[C@H]1C(C)(C)[C@@H](OC(C)=O)[C@@H]2CC3=C4CC(=O)O[C@@H](c5ccoc5)[C@]4(C)CC[C@@H]3[C@@]1(C)C2=O`, for which the result with Pseudomonas aeruginosa, with Bacillus subtilis, in the assay with Saccharomyces, in the assay on Nannizzia gypsea, with Trichophyton rubrum and in the assay with Candida albicans was inactive. The result (with Staphylococcus aureus; in [1]; in the assay on Kocuria rhizophila; with Escherichia coli; in the assay with Shigella flexneri) was inactive.
In the case of `C=C1[C@@H]2CC[C@@]3(C)[C@H](c4ccoc4)OC(=O)C[C@]13O[C@H]1CC(=O)C(C)(C)[C@H](C(O)C(=O)OC)[C@]12C` (some centres undefined), the outcome in the assay on Pseudomonas aeruginosa, in the assay on Bacillus subtilis, in the assay with Saccharomyces, in the assay with Nannizzia gypsea, in the assay on Trichophyton rubrum and in the assay on Candida albicans was inactive. Moreover, the outcome (in the assay on Staphylococcus aureus; in [1]; in the assay on Kocuria rhizophila; in the assay on Escherichia coli; with Shigella flexneri) was inactive.
For `COC(=O)C[C@H]1C(C)(C)[C@H](OC(C)=O)[C@]2(O)C=C3C4=CC(=O)O[C@@H](c5ccoc5)[C@]4(C)CC[C@@H]3[C@@]1(C)C2=O`, the outcome in the assay on Pseudomonas aeruginosa, in the assay on Bacillus subtilis, in the assay with Saccharomyces, with Nannizzia gypsea, in the assay with Trichophyton rubrum and in the assay with Candida albicans was inactive. The outcome (in the assay on Staphylococcus aureus; in assay [1]; in the assay with Kocuria rhizophila; in the assay with Escherichia coli; in the assay with Shigella flexneri) was inactive.
